Experimental data from ChEMBL document CHEMBL4368937, “Design, synthesis and biological evaluation of low molecular weight CXCR4 ligands” (Bioorg Med Chem, 2019).

How the values were obtained:
[1] = molecular target: T1, C-X-C chemokine receptor type 4 (Homo sapiens, UniProt P61073); experiment: Competitive inhibition of TAMRAAc-TZ14011 binding to CXCR4 (unknown origin) expressed in CHO cells at 1 uM in presence of ZnCl2 by NanoBRET assay relative to control; assay type: cell-based
In short: (§1)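 Single-point competition in CHO cells stably expressing N-terminally Nluc-tagged CXCR4 (5 x 10^4 cells, seeded 24 h earlier at 37 °C, 5% CO2, medium then replaced with OptiMEM). Cells were incubated with 10 nM TAMRA-Ac-TZ14011 plus 1 µM compound, without or with 10 µM ZnCl2 (10 eq), for 1 h at 25 °C. Furimazine was added and BRET read as acceptor (>610 nm) over donor (460 nm). Inhibition is relative to no compound and to excess Ac-TZ14011; mean ± SEM, n = 3.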

[2] = molecular target: T1, C-X-C chemokine receptor type 4; experiment: Competitive inhibition of TAMRAAc-TZ14011 binding to CXCR4 (unknown origin) expressed in CHO cells at 1 uM in absence of ZnCl2 by NanoBRET assay relative to control; assay type: cell-based; in short: as §1
[3] = molecular target: T1, C-X-C chemokine receptor type 4; experiment: Competitive inhibition of [125I]-CXCL12 binding to CXCR4 in human Jurkat cells at 1 uM in absence of ZnCl2 after 2 hrs by gamma counting analysis relative to control; assay type: cell-based
[4] = molecular target: T1, C-X-C chemokine receptor type 4; experiment: Competitive inhibition of [125I]-CXCL12 binding to CXCR4 in human Jurkat cells at 1 uM in presence of ZnCl2 after 2 hrs by gamma counting analysis relative to control; assay type: cell-based
[5] = molecular target: T1, C-X-C chemokine receptor type 4; experiment: Competitive inhibition of TAMRAAc-TZ14011 binding to CXCR4 (unknown origin) expressed in CHO cells in presence of ZnCl2 by NanoBRET assay relative to control; assay type: cell-based
In short: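 Cells were incubated with 10 nM TAMRA-Ac-TZ14011 and compound plus ZnCl2 (10 eq). Furimazine was added and BRET ratio taken as >610 nm over 460 nm emission. Inhibition is scaled between no compound and excess Ac-TZ14011.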

[6] = system: Human immunodeficiency virus 1; experiment: Antiviral activity against X4 tropic HIV-1 NL4-3 infected in human MT4 cells assessed as protection against virus-induced cytopathic effect in absence of ZnCl2 after 5 days by MTT assay; assay type: functional, organism-based; conditions: Human immunodeficiency virus 1, NL4-3, MT4, 120 h
In short: (§2)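 Protection of MT-4 cells from X4 HIV-1 NL4-3 cytopathicity. Infected cells (MOI 0.001, 2.0 × 10^4 cells/well) received graded compound concentrations, without or with ZnCl2 (10 eq), for 5 days at 37 °C. Viable cells were counted by MTT. EC50 is the concentration giving 50% protection; mean of at least three independent experiments.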

[7] = system: Human immunodeficiency virus 1; experiment: Antiviral activity against X4 tropic HIV-1 NL4-3 infected in human MT4 cells assessed as protection against virus-induced cytopathic effect in presence of ZnCl2 after 5 days by MTT assay; assay type: functional, organism-based; conditions: Human immunodeficiency virus 1, NL4-3, MT4, 120 h; in short: as §2
[8] = Cytotoxicity against human MT4 cells in absence of ZnCl2; assay type: cell-based
[9] = Cytotoxicity against human MT4 cells in presence of ZnCl2; assay type: cell-based
In short: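 MT-4 viability with compound plus ZnCl2 (10 eq). CC50 is the concentration giving 50% reduction in viable cells; mean of at least three independent experiments.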

[10] = system: Human immunodeficiency virus 1; experiment: Antiviral activity against R5 tropic HIV-1 NL(AD8) infected in human MT4 cells assessed as protection against virus-induced cytopathic effect at 10 uM in presence of ZnCl2 after 5 days by MTT assay; assay type: functional; conditions: Human immunodeficiency virus 1, NL(AD8), MT4, 120 h
[11] = system: Human immunodeficiency virus 1; experiment: Antiviral activity against R5 tropic HIV-1 NL(AD8) infected in human MT4 cells assessed as protection against virus-induced cytopathic effect at 10 uM in absence of ZnCl2 after 5 days by MTT assay; assay type: functional; conditions: Human immunodeficiency virus 1, NL(AD8), MT4, 120 h

T1 sequence (P61073 whole entry): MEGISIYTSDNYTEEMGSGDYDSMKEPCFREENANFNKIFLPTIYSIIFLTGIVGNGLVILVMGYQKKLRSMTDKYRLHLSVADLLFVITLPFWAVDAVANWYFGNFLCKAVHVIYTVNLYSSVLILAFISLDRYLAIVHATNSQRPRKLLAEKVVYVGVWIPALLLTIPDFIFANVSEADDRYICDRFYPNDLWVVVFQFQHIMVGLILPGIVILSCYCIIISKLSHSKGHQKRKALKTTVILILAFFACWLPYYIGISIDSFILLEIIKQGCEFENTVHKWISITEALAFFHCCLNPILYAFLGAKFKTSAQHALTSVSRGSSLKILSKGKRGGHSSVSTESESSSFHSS

inhibition [1]: 89.9%
inhibition [2]: 80.7%
inhibition [3]: 98.2%
inhibition [4]: 99.6%
IC50 [5]: 10 nM
SMILES: c1ccc(CN(Cc2ccc3cc(CN4CCCNCCNCCCNCC4)ccc3c2)Cc2ccccn2)nc1
EC50 [6]: 470 nM
EC50 [7]: 240 nM
CC50 [8]: > 10000 nM
CC50 [9]: > 10000 nM
inhibition at 10 µM [10]: < 30%
inhibition at 10 µM [11]: < 30%
